Source: PubChem BioAssay
A selection: hits, their analogues and other compounds. The true share with any hit is near 1.9%.
procasp7 counter – activates human procaspase-7, counter-screen for procaspase-3 activators; P55210; recombinant procaspase-7, Ac-DEVD-pNA absorbance 405 nm; D23A/D198A/D206A triple mutant, cannot self-cleave; scale: DMSO 0, 5 µM enzyme 100; activation, % at 8.5 µM; actives 0.093% (n = 330,000); AID 463210;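 active means percent activation above the screen-wide mean plus 3 SD, cut at about 25% in these data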
Target sequence (P55210 whole entry D23A/D198A/D206A): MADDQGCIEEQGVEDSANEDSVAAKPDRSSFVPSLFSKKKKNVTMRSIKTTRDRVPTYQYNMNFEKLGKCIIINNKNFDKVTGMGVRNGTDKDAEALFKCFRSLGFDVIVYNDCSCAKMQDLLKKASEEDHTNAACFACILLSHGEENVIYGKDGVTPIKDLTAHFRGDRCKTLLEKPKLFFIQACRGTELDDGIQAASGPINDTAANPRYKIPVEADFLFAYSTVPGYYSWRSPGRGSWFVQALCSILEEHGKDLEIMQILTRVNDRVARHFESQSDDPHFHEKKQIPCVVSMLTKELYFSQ
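Assay system: Uncleavable procaspase-7 mutant enzyme / Input: 2 µM procaspase-7 mutant as dispensed / Dosing: single nominal 8.5 µM compound dose, 0.8% DMSO final / Timing: 1 h enzyme–compound preincubation and 2 h substrate reaction, both 25 °C / Detection: p-Nitroaniline absorbance at 405 nm, read at 0 and 120 min / Replication: singlicate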
HIF act – HIF pathway transcriptional activation; U2OS HRE-luciferase reporter, luminescence; normalized: DMSO 0%, desferrioxamine 100%; activation, % at 7.5 µM (by protocol); actives 0.32% (n = 300,000); AID 1910;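 active means mean activation of at least 10% of the iron chelator positive control signal, with at least half of replicates also reaching 10%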
Neddyl block – blocks human cullin neddylation; P61081+Q13564; TR-FRET cullin neddylation, biochemical; inhibition, % at 25 µM; actives 0.58% (n = 360,000); in the data active means inhibition above about 36%
GAA850 FXN act – frataxin GAA850 promoter activation | HEK293 lucGAA850 FXN promoter luciferase reporter, 24 h; percent of 10 µM SAHA response | AID 540364 | actives 0.56% (n = 360,000) | activation, % at 6 µM;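 active means activation above the average of all compounds screened plus 3 SD, cutoff fixed separately per campaign, cut at about 7.5% in these data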
Calb FLC – C. albicans growth modulation with fluconazole; C. albicans CaCi-2 + fluconazole, Alamar Blue growth, 48 h; growth inhibition, % (test concentration not listed); actives 0.57% (n = 300,000);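 active means growth inhibition above about 58% in most replicates, limit read from the data, passing the limit was not always enough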;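 further: all wells also contain fluconazole at 8 µg/ml as a sub-toxic cotreatment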
proCasp3 act – activators of human procaspase-3. activation, % at 8.5 µM. actives 0.11% (n = 330,000). AID 463141. recombinant procaspase-3 D3A, Ac-DEVD-pNA absorbance 405 nm;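 active means activation above the mean of all tested compounds plus 3 SD, cut at about 21% in these data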
Target sequence (P42574 whole entry D9A/D28A/D175A): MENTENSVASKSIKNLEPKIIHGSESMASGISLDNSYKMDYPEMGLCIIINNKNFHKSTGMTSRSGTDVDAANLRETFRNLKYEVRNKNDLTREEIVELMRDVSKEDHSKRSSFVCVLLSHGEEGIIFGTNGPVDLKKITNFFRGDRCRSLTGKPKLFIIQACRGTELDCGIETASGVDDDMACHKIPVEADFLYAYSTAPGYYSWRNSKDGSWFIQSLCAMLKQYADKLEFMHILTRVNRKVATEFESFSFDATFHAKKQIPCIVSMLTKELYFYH
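Assay system – Procaspase-3 D3A mutant, all three cleavage aspartates alanine · Controls – DMSO-only low control, 5 µM PC-3 D3A high control · Schedule – 1 h compound preincubation, 2 h substrate hydrolysis at 25 °C · Signal – 405 nm absorbance of p-nitroaniline, reads at 0 and 120 min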
Of the large screens only hits and unclear results are named; the others gave an inactive call.

COc1ccc(C(c2c(O)ccc3ccccc23)N2CCOCC2)c(OC)c1 (stereo not drawn)	Calb FLC 87
COc1cc(/C=N/NC(=O)c2cc3c(ccc4ccccc43)o2)cc(OC)c1O	Neddyl block 42.4
O=C(Cn1ncc2c3ccccc3n(Cc3ccccc3F)c2c1=O)NCCN1CCOCC1	HIF act 32.2
CCN(c1ccccc1)c1nc2ccsc2c(=O)s1	none
COc1ccc(C(=O)NCCN2CCOCC2)c(OC)c1OC	Calb FLC 70.2
O=C(N/N=C/c1ccc(Cl)s1)c1ccccc1[N+](=O)[O-]	none
Cc1cc(C(=O)N/N=C/c2cc(Cl)cc([N+](=O)[O-])c2O)c2ccccc2n1	Calb FLC 79
Cc1ccc(S(=O)(=O)N2CCN(C(=O)CCC(=O)Nc3ccc(Br)c(C)c3)CC2)cc1	none (no result: procasp7 counter, HIF act, Calb FLC, proCasp3 act)
CCN(CC)C(=O)C1=C(C)N(CCC2=CCCCC2)C(=O)C(CC(=O)NCc2cccc3ccccc23)C1 (stereo not drawn)	none (no result: procasp7 counter, HIF act, Calb FLC, proCasp3 act)
CC(C)(C)N1C(=O)[C@H]2[C@@H](c3ccc(Br)cc3)N3C(=O)N(c4ccccc4)C(=O)[C@@]3(C)[C@H]2C1=O	GAA850 FXN act 12
CSc1nc(N)c2cn[nH]c2n1	none (no result: procasp7 counter, HIF act, Calb FLC, proCasp3 act)
CCc1cc2c(=O)[nH]c(-c3ccccn3)nc2s1	HIF act 11 (not shown: Neddyl block)
C=C(CCO)C1=CCN(S(=O)C(C)(C)C)[C@H]1CCO (stereo partly drawn)	none (no result: procasp7 counter, HIF act, Calb FLC, proCasp3 act)
CC1Cc2ccccc2N1c1ncnc2nc[nH]c12 (stereo not drawn)	Neddyl block 66.2
CC(=O)c1ccc(N2CCN(S(=O)(=O)c3ccc(-c4cc(C)no4)s3)CC2)cc1	none
O=C1CSCN1c1ccc(Cl)cc1	HIF act 184.3
COc1ccc(-c2nc(-c3ccncc3)no2)cc1OC	Calb FLC 102.2
CCOC(=O)Cc1csc(NC(=O)c2ccc3ncsc3c2)n1	Calb FLC 116.3
Oc1ccc(/C=N/Nc2ccc(C(F)(F)F)cn2)c(O)c1	HIF act 15, Calb FLC 100
Cc1cc2occ(CC(=O)N(C)CC(=O)Nc3cccc(F)c3)c2cc1C	none
O=c1ccc(N=Nc2ccccc2)ccc1O	Calb FLC 101
Nc1nc2nc(-c3cccs3)cc(C(F)(F)F)n2n1	HIF act 24
OC[C@@H]1CN(Cc2ccc(-c3ccccc3)cc2)C[C@H](n2cnc3c(N4CCOCC4)ncnc32)O1	none (no result: procasp7 counter, HIF act, Calb FLC, proCasp3 act)
O=C(Nc1ccccn1)C(F)(F)C(F)(F)C(F)(F)C(F)(F)C(=O)Nc1ccccn1	none
CC(=O)OC(C=C(C)C)C/C(C)=C/COc1c2ccoc2cc2oc(=O)ccc12 (stereo not drawn)	none (no result: procasp7 counter, HIF act, Calb FLC, proCasp3 act)
CC(=O)NC(c1ccccc1)c1nc(-c2cccnc2)cs1 (stereo not drawn)	none (no result: procasp7 counter, HIF act, Calb FLC, proCasp3 act)
COc1ccc(C=NCCc2ccc(OC)c(OC)c2)cc1OC	none (no result: procasp7 counter, HIF act, Calb FLC, proCasp3 act)
COc1cccc(-n2nnnc2S(C)(=O)=O)c1	Calb FLC 105
COc1ccc(/C=N/NC(=O)c2cc(O)c(O)c(O)c2)cc1Cn1cc([N+](=O)[O-])cn1	Calb FLC 97 (no result: procasp7 counter, proCasp3 act)
O=c1c(-c2ccccc2)c(O)c2cccc3c2n1CCC3	Neddyl block 44.5
CN1CCN(C(=O)c2cccc(-c3cnc4cnc(-c5ccccc5Oc5ccccc5)cn34)c2)CC1	none (not shown: procasp7 counter, HIF act, Neddyl block, Calb FLC, proCasp3 act)
CN(c1ccc(C(=O)NCCc2ccccc2)cc1)S(C)(=O)=O	none
O=P(O)(Cc1ccccc1)c1ccccc1	none (no result: procasp7 counter, HIF act, Calb FLC, proCasp3 act)
Cc1ccc2c(c1)C1CN(C)CCC1N2Sc1ccccc1[N+](=O)[O-] (stereo not drawn)	Calb FLC 97
COc1ccc(Cl)cc1NC(=O)CSc1nc2[nH]ncc2c(=O)[nH]1	none (no result: procasp7 counter, HIF act, Calb FLC, proCasp3 act)
O=C(CNC(=O)C(c1ccccc1)c1ccccc1)N/N=C/c1ccc(O)cc1O	HIF act 11
CCc1nc2c(OCc3cccc(Cl)c3)cccn2c1N(C)C(=O)CC(C)C	none (no result: procasp7 counter, HIF act, Calb FLC, proCasp3 act)
O=C(O)c1ccc2cc(-c3ccccc3)[nH]c2c1	HIF act 20 (not shown: Neddyl block)
CCC(C)CN1C(=O)CSCC1(C)C(=O)NC(C)C (stereo not drawn)	none (no result: procasp7 counter, HIF act, GAA850 FXN act, Calb FLC, proCasp3 act)
Cc1ccc(C(C[N+](=O)[O-])c2c(-c3ccccc3O)[nH][nH]c2=O)cc1 (stereo not drawn)	Neddyl block 40, Calb FLC inconclusive
O=C(COc1ccc(Cl)cc1Cl)N1CCCN(C(=O)COc2ccc(Cl)cc2Cl)CC1	Calb FLC 93
CCc1nc2ccc(C(=O)NCCOc3ccc(OC)cc3)cn2c1N(C)Cc1cccs1	none (no result: procasp7 counter, HIF act, Calb FLC, proCasp3 act)
O=C(NC1CCCCC1)c1ccc(-c2cn[nH]c2)c2ccoc12	none (no result: procasp7 counter, HIF act, Calb FLC, proCasp3 act)
c1ccc(CNc2nc(NCc3ccccc3)c3ccccc3n2)cc1	Calb FLC 80
CCN(CC)CC(O)CNc1ccnc2c(Cl)ccc(Cl)c12 (stereo not drawn)	none (no result: procasp7 counter, HIF act, Calb FLC, proCasp3 act)
CC(C)n1c(=S)[nH]c2scc(-c3cccs3)c2c1=O	none
COc1cc([N+](=O)[O-])ccc1NC(=O)CN1C(=O)NC2(CCCCC2C)C1=O (stereo not drawn)	none (no result: procasp7 counter, HIF act, Calb FLC, proCasp3 act)
COc1ccc(C(CCN2CCCC2)c2c(OC)cc(OC)c3c(-c4ccccc4)cc(=O)oc23)cc1 (stereo not drawn)	none
CCCCCCn1c(=O)n2n(c1=O)[C@@H]1CN(S(=O)(=O)c3ccc(C)cc3)C[C@]1(O)[C@@H](OC(=O)NCC1CCCCC1)C2	none (no result: procasp7 counter, HIF act, Calb FLC, proCasp3 act)
O=c1c2ccccc2nc(N/N=C/c2c(O)ccc3ccccc23)n1O	HIF act 15, Calb FLC 106 (not shown: Neddyl block)
CC1CC(=O)C(C(C2=C(O)CC(C)CC2=O)c2ccccc2)=C(O)C1 (stereo not drawn)	none (no result: procasp7 counter, HIF act, Calb FLC, proCasp3 act)
Oc1ccc(N=Nc2ccccc2)o1	none
CCCCC[C@H](O)/C=C/C1C(=O)C=C[C@H]1C/C=C\CCCC(=O)OC (stereo partly drawn)	GAA850 FXN act 8.2 (no result: procasp7 counter, HIF act, Calb FLC, proCasp3 act)
O=C(Nc1ccc(Oc2ccc(Br)cc2)cc1)C1=CC=CN2CCS(=O)(=O)N=C12	none (no result: HIF act, Calb FLC)
O=C(COc1ccc2ccc(=O)oc2c1)NCCN1CCOCC1	none (no result: procasp7 counter, HIF act, Calb FLC, proCasp3 act)
CC(C)OC(=O)C1OC1(C)c1ccccc1 (stereo not drawn)	none (no result: procasp7 counter, HIF act, Calb FLC, proCasp3 act)
Cc1ccc(Nc2nnc(-c3ccccc3N)o2)cc1C	HIF act 13 (not shown: Neddyl block)
Cc1[nH]c2ccccc2c1/C=N/Nc1nc2ccccc2[nH]1	Neddyl block 53
CCOc1ccccc1NC(=O)COC(=O)c1nc2nccc(C)n2n1	none (no result: HIF act, Calb FLC)
C=CC(=O)Nc1cccc(Oc2ccnc3[nH]ccc23)c1	Neddyl block 38 (no result: procasp7 counter, HIF act, Calb FLC, proCasp3 act)
Cc1cc(C)n(CCC(=O)N/N=C/c2ccc(O)cc2)n1	none
c1ccc(CCNc2ncnc3ccccc23)cc1	Calb FLC 94
CCCCCCCCCC(=O)NNC(=O)c1c(O)c2ccccc2n(CC)c1=O	Calb FLC 113
COc1cccc(N=c2oc3ccc(OC)cc3cc2-c2nc3ccccc3[nH]2)c1	none
